According to ChEMBL document CHEMBL4145654, “Structure-Based Discovery of CF53 as a Potent and Orally Bioavailable Bromodomain and Extra-Terminal (BET) Bromodomain Inhibitor” (J Med Chem, 2018):

Experiments:
[1] = molecular target: T1, Bromodomain-containing protein 4 (Homo sapiens, UniProt O60885); assay: Inhibition of FAM-labeled ZBA248 binding to recombinant human BRD4 bromodomain 1 (44 to 168 residues) expressed in Rosetta2 Escherichia coli DE3 cells after 30 mins by fluorescence polarization assay
In short: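 Recombinant human BRD4 BD1 (residues 44−168) in a fluorescence polarization competitive binding assay, run as described in earlier work.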

MDA-MB-231 [2] = assay: Growth inhibition of human MDA-MB-231 cells after 4 days by WST-8 assay; assay type: functional, cell-based; conditions: MDA-MB-231, 96 h
In short: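 Cells used within 3 months of thaw. Breast cancer cells seeded at 3000 cells/well, then serially diluted compound added, cultured 4 days. Growth read by WST-8 (10% v/v final, 1−3 h, 450 nm). Readings normalized to DMSO-treated cells. IC50 by nonlinear regression.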

[3] = Drug uptake in tumor of SCID mouse xenografted with human MDA-MB-231 cells at 50 mg/kg administered via oral gavage measured after 1 hr; assay type: ADME, organism-based, Neoplasm; conditions: read-out: Drug uptake
In short: (§1)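 Limited PK in SCID mice bearing MDA-MB-231 tumors, 50 mg/kg given by oral gavage. Plasma and tumor tissue drug levels measured at two time points per compound. Values are the mean of two mice/tumors per time point.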

[4] = Drug uptake in tumor of SCID mouse xenografted with human MDA-MB-231 cells at 50 mg/kg administered via oral gavage measured after 6 hrs; assay type: ADME, organism-based, Neoplasm; conditions: read-out: Drug uptake; in short: as §1
[5] = Half life in Balb/c mouse at 25 mg/kg, po by LC-MS/MS analysis; assay type: ADME, organism-based; conditions: in vivo
In short: (§2)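 Balb/c mice dosed iv at 5.0 mg/kg or po at 25 mg/kg, compound in vehicle of 20% (v/v) PCP and 70% (v/v) PBS. Serial blood samples taken at 0, 5, 15, 30 min and 1, 2, 4, 6, 8, 24 h. Plasma obtained by centrifugation and stored at −80 °C. Analysis by LC-MS/MS, positive-ion MRM. Parameters from noncompartmental analysis.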

[6] = AUC in Balb/c mouse at 5 mg/kg, iv by LC-MS/MS analysis; assay type: ADME, organism-based; conditions: in vivo; in short: as §2
[7] = Apparent volume of distribution in Balb/c mouse at 5 mg/kg, iv by LC-MS/MS analysis; assay type: ADME, organism-based; conditions: in vivo, read-out: Vz; in short: as §2
MDA-MB-231 [8] = assay: Antitumor activity against human MDA-MB-231 cells xenografted in SCID mouse assessed as tumor growth inhibition at 50 mg/kg administered via oral gavage measured on day 44; assay type: functional; conditions: MDA-MB-231, po, 1056 h, read-out: TGI
In short: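 Each SCID mouse received a single dorsal subcutaneous tumor of 5 × 10⁶ RS4;11 or MDA-MB-231 cells in 50% Matrigel. At about 100 mm3, mice were randomised to treatment or vehicle control groups. Dosing was by oral gavage at the stated schedules. Tumor volume was L × W²/2, and body weight was tracked. TGI versus vehicle at end of treatment was tested by unpaired two-tailed t-test.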

Mus musculus = assay: Toxicity in SCID mouse xenografted with human MDA-MB-231 cells assessed as change in body weight at 10 to 50 mg/kg administered via oral gavage measured 2 to 3 times per week during compound dosing and measured weekly post treatment; assay type: organism-based; conditions: in vivo
In short: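 Xenografts raised by subcutaneous dorsal injection of 5 × 10⁶ cells in 50% Matrigel into SCID mice, one tumor per mouse. Mice randomized to treatment or vehicle groups at about 100 mm3 tumor volume. Compounds given by oral gavage at the indicated dose-schedules, with percentage body-weight change tracked alongside tumor volume (L × W²/2).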

[9] = molecular target: Bromodomain-containing protein 3 (Homo sapiens, UniProt Q15059); assay: Binding affinity to human BRD3 bromodomain 1 (P24 to E144 residues) expressed in bacterial expression system by BROMOscan assay
Chain of Bromodomain-containing protein 3 (Q15059 whole entry, the tested form may be a part): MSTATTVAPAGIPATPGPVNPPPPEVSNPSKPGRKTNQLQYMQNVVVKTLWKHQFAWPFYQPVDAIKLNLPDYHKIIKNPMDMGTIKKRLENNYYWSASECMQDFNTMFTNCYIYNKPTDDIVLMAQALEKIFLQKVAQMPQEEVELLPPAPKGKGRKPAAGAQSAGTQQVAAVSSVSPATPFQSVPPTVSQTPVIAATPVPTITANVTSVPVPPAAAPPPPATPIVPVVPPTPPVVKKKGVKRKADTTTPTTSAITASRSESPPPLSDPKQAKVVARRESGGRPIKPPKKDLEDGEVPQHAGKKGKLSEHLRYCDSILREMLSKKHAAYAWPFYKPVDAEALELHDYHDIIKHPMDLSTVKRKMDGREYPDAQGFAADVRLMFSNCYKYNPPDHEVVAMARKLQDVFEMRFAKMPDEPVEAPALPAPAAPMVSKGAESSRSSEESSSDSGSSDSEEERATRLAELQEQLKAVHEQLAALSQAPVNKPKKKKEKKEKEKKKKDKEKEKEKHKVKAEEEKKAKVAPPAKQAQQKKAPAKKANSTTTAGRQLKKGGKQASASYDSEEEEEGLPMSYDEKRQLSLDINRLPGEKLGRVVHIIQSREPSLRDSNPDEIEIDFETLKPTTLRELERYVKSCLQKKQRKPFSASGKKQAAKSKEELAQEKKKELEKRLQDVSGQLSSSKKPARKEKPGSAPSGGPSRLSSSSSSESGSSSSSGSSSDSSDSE

[10] = molecular target: T1, Bromodomain-containing protein 4; assay: Binding affinity to human BRD4 bromodomain 1 (N44 to E168 residues) expressed in bacterial expression system by BROMOscan assay
[11] = molecular target: T1, Bromodomain-containing protein 4; assay: Binding affinity to human BRD4 bromodomain 2 (K333 to E460 residues) expressed in bacterial expression system by BROMOscan assay
[12] = molecular target: Chromatin remodeling regulator CECR2 (Homo sapiens, UniProt Q9BXF3); assay: Binding affinity to human CECR2 (P423 to D543 residues) expressed in bacterial expression system by BROMOscan assay
[13] = molecular target: ATPase family AAA domain-containing protein 2B (Homo sapiens, UniProt Q9ULI0); assay: Binding affinity to human ATAD2B (Q955 to R1082 residues) expressed in bacterial expression system by BROMOScan assay
[14] = molecular target: Bromodomain adjacent to zinc finger domain protein 2A (Homo sapiens, UniProt Q9UIF9); assay: Binding affinity to human BAZ2A (M1792 to L1905 residues) expressed in bacterial expression system by BROMOScan assay
[15] = molecular target: Bromodomain-containing protein 9 (Homo sapiens, UniProt Q9H8M2); assay: Binding affinity to human BRD9 (R130 to V259 residues) expressed in bacterial expression system by BROMOScan assay
Chain of Bromodomain-containing protein 9 (Q9H8M2 whole entry, the tested form may be a part): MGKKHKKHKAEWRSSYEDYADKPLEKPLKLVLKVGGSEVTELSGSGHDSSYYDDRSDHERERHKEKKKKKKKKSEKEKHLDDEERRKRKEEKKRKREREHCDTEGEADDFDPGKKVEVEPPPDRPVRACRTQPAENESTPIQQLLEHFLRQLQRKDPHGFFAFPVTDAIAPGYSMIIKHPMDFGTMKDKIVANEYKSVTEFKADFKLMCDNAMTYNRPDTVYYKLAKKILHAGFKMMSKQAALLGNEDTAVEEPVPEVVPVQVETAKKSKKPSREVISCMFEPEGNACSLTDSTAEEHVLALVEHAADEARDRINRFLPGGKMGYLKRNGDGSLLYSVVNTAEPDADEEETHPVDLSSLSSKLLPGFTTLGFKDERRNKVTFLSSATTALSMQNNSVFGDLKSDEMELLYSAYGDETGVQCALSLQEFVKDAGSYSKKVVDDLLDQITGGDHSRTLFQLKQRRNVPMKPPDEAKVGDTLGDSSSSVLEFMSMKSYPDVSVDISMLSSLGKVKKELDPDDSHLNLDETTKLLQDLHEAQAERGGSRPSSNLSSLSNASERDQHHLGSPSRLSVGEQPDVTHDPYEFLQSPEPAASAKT

[16] = molecular target: Histone acetyltransferase KAT2A (Homo sapiens, UniProt Q92830); assay: Binding affinity to human GCN5L2 (E726 to K837 residues) expressed in bacterial expression system by BROMOScan assay
Chain of Histone acetyltransferase KAT2A (Q92830 whole entry, the tested form may be a part): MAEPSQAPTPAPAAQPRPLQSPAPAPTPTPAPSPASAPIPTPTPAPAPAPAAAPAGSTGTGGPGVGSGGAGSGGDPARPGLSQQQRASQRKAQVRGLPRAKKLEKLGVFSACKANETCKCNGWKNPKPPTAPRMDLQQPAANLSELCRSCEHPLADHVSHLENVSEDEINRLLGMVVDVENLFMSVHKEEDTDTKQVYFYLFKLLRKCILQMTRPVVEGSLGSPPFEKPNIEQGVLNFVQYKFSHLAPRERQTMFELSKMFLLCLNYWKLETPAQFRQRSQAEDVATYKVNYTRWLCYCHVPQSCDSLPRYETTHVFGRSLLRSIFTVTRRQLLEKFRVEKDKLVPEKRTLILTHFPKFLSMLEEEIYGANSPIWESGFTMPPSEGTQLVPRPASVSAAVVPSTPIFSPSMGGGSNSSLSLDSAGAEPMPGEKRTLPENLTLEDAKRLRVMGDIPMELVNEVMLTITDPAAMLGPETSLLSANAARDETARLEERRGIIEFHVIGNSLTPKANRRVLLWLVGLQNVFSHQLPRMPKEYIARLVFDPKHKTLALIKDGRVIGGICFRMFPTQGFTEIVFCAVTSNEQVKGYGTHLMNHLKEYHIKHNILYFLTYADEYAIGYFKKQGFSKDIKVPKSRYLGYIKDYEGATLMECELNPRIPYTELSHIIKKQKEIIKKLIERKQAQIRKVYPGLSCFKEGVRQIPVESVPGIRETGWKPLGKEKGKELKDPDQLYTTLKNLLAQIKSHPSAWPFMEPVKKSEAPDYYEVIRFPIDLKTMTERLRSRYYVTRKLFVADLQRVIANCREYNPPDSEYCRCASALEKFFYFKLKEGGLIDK

Protein polybromo-1 [17] = molecular target: T2, Protein polybromo-1 (Homo sapiens, UniProt Q86U86); assay: Binding affinity to human PBRM1 bromodomain 2 (S178 to E291 residues) expressed in bacterial expression system by BROMOScan assay
T2 sequence (Q86U86 whole entry, the tested form may be a part): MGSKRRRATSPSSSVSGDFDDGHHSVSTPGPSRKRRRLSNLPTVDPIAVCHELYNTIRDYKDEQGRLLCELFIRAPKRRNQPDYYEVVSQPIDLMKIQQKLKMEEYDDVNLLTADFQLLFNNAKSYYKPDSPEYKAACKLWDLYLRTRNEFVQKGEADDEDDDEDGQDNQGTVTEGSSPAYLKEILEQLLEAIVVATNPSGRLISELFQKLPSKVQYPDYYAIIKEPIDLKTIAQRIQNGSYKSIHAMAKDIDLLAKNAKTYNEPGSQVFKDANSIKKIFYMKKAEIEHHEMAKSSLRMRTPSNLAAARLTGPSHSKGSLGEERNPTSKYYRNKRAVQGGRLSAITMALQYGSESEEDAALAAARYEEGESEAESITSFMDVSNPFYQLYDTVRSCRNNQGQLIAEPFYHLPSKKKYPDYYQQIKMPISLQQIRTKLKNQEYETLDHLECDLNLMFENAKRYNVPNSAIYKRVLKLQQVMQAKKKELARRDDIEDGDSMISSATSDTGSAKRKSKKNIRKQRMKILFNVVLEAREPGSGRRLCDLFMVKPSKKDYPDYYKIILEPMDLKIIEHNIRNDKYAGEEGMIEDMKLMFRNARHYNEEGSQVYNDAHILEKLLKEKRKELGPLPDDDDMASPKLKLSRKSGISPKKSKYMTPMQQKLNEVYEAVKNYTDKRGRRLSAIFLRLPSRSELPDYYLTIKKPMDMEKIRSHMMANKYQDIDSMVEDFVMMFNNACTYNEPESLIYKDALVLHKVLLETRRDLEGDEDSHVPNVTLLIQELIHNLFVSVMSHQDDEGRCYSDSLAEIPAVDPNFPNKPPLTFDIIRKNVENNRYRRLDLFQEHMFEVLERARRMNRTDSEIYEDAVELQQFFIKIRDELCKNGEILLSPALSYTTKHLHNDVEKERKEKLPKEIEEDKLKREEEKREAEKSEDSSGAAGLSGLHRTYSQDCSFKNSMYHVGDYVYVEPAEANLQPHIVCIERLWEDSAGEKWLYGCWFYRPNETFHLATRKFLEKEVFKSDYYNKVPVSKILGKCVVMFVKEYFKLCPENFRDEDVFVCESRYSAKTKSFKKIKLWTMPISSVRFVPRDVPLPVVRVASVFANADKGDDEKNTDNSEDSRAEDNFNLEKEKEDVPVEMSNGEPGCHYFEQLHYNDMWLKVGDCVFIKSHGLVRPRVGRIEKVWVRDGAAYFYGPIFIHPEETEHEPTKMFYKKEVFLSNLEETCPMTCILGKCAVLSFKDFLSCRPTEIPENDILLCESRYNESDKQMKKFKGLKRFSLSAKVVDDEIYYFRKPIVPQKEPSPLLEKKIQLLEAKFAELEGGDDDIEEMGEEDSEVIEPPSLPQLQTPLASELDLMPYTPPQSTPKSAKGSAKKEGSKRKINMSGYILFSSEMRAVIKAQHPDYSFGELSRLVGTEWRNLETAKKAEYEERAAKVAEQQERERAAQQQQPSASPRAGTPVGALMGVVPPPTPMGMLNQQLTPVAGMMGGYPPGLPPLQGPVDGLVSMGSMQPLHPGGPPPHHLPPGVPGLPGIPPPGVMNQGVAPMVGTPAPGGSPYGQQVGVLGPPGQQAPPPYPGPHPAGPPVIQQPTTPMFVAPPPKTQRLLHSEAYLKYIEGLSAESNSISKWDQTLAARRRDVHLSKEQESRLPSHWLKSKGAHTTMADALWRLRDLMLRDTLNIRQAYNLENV

Protein polybromo-1 [18] = molecular target: T2, Protein polybromo-1; assay: Binding affinity to human PBRM1 bromodomain 5 (S645 to D766 residues) expressed in bacterial expression system by BROMOScan assay
[19] = molecular target: E3 ubiquitin-protein ligase TRIM33 (Homo sapiens, UniProt Q9UPN9); assay: Binding affinity to human TRIM33-phd-bromo (D882 to A1087 residues) expressed in bacterial expression system by BROMOscan assay
Chain of E3 ubiquitin-protein ligase TRIM33 (Q9UPN9 whole entry, the tested form may be a part): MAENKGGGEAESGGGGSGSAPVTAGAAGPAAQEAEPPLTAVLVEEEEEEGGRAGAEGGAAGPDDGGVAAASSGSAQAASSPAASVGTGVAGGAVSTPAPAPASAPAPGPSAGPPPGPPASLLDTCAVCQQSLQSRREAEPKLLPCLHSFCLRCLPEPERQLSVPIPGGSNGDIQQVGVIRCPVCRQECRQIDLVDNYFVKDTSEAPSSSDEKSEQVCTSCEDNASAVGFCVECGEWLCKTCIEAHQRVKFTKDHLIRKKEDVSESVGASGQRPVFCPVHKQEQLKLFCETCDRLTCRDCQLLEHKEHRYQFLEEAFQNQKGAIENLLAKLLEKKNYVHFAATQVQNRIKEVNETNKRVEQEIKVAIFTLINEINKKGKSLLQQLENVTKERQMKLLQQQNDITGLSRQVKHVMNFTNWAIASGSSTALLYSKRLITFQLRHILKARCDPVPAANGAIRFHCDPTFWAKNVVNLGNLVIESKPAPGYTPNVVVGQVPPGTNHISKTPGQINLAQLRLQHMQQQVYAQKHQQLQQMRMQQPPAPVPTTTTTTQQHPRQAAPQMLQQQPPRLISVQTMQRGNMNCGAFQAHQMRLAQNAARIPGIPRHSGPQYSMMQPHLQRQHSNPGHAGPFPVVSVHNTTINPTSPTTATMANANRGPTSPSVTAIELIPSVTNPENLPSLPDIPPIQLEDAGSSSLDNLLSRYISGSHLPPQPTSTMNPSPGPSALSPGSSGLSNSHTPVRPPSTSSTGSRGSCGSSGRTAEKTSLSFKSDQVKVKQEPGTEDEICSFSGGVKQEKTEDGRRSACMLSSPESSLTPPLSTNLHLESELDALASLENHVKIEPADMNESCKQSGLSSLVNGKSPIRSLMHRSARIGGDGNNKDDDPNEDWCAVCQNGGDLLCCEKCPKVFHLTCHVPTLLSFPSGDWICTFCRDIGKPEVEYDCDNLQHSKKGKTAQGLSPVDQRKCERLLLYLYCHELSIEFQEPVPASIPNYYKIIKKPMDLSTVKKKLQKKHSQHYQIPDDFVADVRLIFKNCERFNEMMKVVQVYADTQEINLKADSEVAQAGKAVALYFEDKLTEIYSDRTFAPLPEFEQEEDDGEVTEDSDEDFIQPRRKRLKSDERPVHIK

Homo sapiens [20] = organism: Homo sapiens; assay: Selectivity index, ratio of Kd for human CECR2 (P423 to D543 residues) to Kd for human BRD3 bromodomain 1 (P24 to E144 residues)
Homo sapiens [21] = organism: Homo sapiens; assay: Selectivity index, ratio of Kd for human EP300 (A1040 to G1161 residues) to Kd for human BRD3 bromodomain 2 (G306 to P416 residues)
Homo sapiens [22] = organism: Homo sapiens; assay: Selectivity index, ratio of Kd for human CREBBP (R1081 to G1197 residues) to Kd for human BRD2 bromodomain 1 (K71 to N194 residues)
Homo sapiens [23] = organism: Homo sapiens; assay: Selectivity index, ratio of Kd for human CREBBP (R1081 to G1197 residues) to Kd for human BRD3 bromodomain 1 (P24 to E144 residues)
Homo sapiens [24] = organism: Homo sapiens; assay: Selectivity index, ratio of Kd for human CREBBP (R1081 to G1197 residues) to Kd for human BRD3 bromodomain 2 (G306 to P416 residues)
Homo sapiens [25] = organism: Homo sapiens; assay: Selectivity index, ratio of Kd for human CREBBP (R1081 to G1197 residues) to Kd for human BRDT bromodomain 1 (N21 to E137 residues)
Homo sapiens [26] = organism: Homo sapiens; assay: Selectivity index, ratio of Kd for human CREBBP (R1081 to G1197 residues) to Kd for human BRDT bromodomain 2 (K250 to E382 residues)

SMILES: COc1cc2c(cc1-c1c(C)noc1C)[nH]c1nc(C)nc(Nc3cc(C4CC4)nn3C)c12
- IC50 [1]: 2 nM
- Ki [1]: < 1 nM
- IC50 (MDA-MB-231 [2]): 85 nM
- concentration at 1 h [3]: 7380 ng/g
- concentration at 6 h [4]: 3670 ng/g
- half-life [5]: 1 h
- AUC [6]: 9.05 µM·h
- Vd [7]: 0.83 L/kg
- inhibition in vivo at 50 mg/kg (MDA-MB-231 [8]): 77.3%
- Activity (Mus musculus): Non-Toxic
- Kd [9]: 0.52 nM
- Kd [10]: 2.2 nM
- Kd [11]: 0.8 nM
- Kd [12]: 570 nM
- Kd [13]: > 5000 nM
- Kd [14]: > 5000 nM
- Kd [15]: > 5000 nM
- Kd [16]: > 5000 nM
- Kd (Protein polybromo-1 [17]): > 3000 nM
- Kd (Protein polybromo-1 [18]): > 5000 nM
- Kd [19]: > 5000 nM
- Selectivity Index (Homo sapiens [20]): > 50
- Selectivity Index (Homo sapiens [21]): > 50
- Selectivity Index (Homo sapiens [22]): > 20
- Selectivity Index (Homo sapiens [23]): > 20
- Selectivity Index (Homo sapiens [24]): > 20
- Selectivity Index (Homo sapiens [25]): > 20
- Selectivity Index (Homo sapiens [26]): > 20
